Source: ChEMBL document CHEMBL3407460, “Synthesis of novel thiazole-based 8,9-dihydro-7H-pyrimido[4,5-b][1,4]diazepines as potential antitumor and antifungal agents” (2015)
Values after ≈ are worked out from the molar mass of the structure shown. Values belong to the compound of their own block, whether it stands above or below them.

Tests used:
Format in all cases: functional
[1] = system: Cryptococcus neoformans; assay: Antifungal activity against Cryptococcus neoformans ATCC 32264 assessed as growth inhibition at 62.5 ug/ml after 48 hrs by broth microdilution method; details: ATCC 32264, 48 h
How it was run: (§1)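 CLSI M27-A3 broth microdilution in RPMI-1640. Compound stocks were made in DMSO (final at most 1%) and tested at final levels of 250 to 0.98. Inoculum was 1–5 × 10^3 CFU/mL, incubated 48 h at 30 °C in a moist, dark chamber. Growth and sterility control wells were included.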

[2] = system: Cryptococcus neoformans; assay: Antifungal activity against Cryptococcus neoformans ATCC 32264 assessed as growth inhibition at 7.81 ug/ml after 48 hrs by broth microdilution method; details: ATCC 32264, 48 h; how it was run: as §1
[3] = system: Cryptococcus neoformans; assay: Antifungal activity against Cryptococcus neoformans IM 983040 clinical isolate after 48 hrs by broth microdilution method; details: IM 983040, 48 h
How it was run: (§2)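 Clinical isolates from the Malbrán Institute were grown on Sabouraud-chloramphenicol agar for 48 h at 30 °C, kept on Sabouraud-dextrose agar and subcultured every 15 days. M27-A3 RPMI-1640 microdilution used 1–5 × 10^3 CFU/mL, 48 h at 30 °C, OD405 read, triplicate. Endpoints MIC100, MIC80 and MIC50 were taken from % inhibition dose-response curves.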

[4] = system: Cryptococcus neoformans; assay: Antifungal activity against Cryptococcus neoformans ATCC 32264 assessed as growth inhibition at 31.25 ug/ml after 48 hrs by broth microdilution method; details: ATCC 32264, 48 h; how it was run: as §1
[5] = system: Cryptococcus neoformans; assay: Antifungal activity against Cryptococcus neoformans IM 983036 clinical isolate after 48 hrs by broth microdilution method; details: IM 983036, 48 h; how it was run: as §2
[6] = system: Candida albicans; assay: Antifungal activity against Candida albicans ATCC 10231 assessed as growth inhibition at 250 ug/ml after 48 hrs by broth microdilution method; details: ATCC 10231, 48 h; how it was run: as §1
[7] = system: Cryptococcus neoformans; assay: Antifungal activity against Cryptococcus neoformans IM 972724 clinical isolate after 48 hrs by broth microdilution method; details: IM 972724, 48 h; how it was run: as §2
[8] = system: Candida albicans; assay: Antifungal activity against Candida albicans ATCC 10231 assessed as growth inhibition at 7.81 ug/ml after 48 hrs by broth microdilution method; details: ATCC 10231, 48 h; how it was run: as §1
[9] = system: Candida albicans; assay: Antifungal activity against Candida albicans ATCC 10231 assessed as growth inhibition at 3.9 ug/ml after 48 hrs by broth microdilution method; details: ATCC 10231, 48 h; how it was run: as §1
[10] = system: Cryptococcus neoformans; assay: Antifungal activity against Cryptococcus neoformans ATCC 32264 assessed as growth inhibition at 15.62 ug/ml after 48 hrs by broth microdilution method; details: ATCC 32264, 48 h; how it was run: as §1
[11] = system: Cryptococcus neoformans; assay: Antifungal activity against Cryptococcus neoformans ATCC 32264 assessed as growth inhibition at 250 ug/ml after 48 hrs by broth microdilution method; details: ATCC 32264, 48 h; how it was run: as §1
[12] = system: Cryptococcus neoformans; assay: Antifungal activity against Cryptococcus neoformans ATCC 32264 assessed as growth inhibition at 125 ug/ml after 48 hrs by broth microdilution method; details: ATCC 32264, 48 h; how it was run: as §1
[13] = system: Cryptococcus neoformans; assay: Antifungal activity against Cryptococcus neoformans IM 052470 clinical isolate after 48 hrs by broth microdilution method; details: IM 052470, 48 h
How it was run: (§3)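 Clinical isolates from the Malbrán Institute were grown on Sabouraud-chloramphenicol agar for 48 h at 30 °C, kept on Sabouraud-dextrose agar and subcultured every 15 days. Endpoints MIC100, MIC80 and MIC50 were taken from % inhibition dose-response curves.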

[14] = system: Cryptococcus neoformans; assay: Antifungal activity against Cryptococcus neoformans IM 031706 clinical isolate after 48 hrs by broth microdilution method; details: IM 031706, 48 h; how it was run: as §3
[15] = system: Cryptococcus neoformans; assay: Antifungal activity against Cryptococcus neoformans ATCC 32264 after 48 hrs by broth microdilution method; details: ATCC 32264, 48 h
[16] = system: Candida albicans; assay: Antifungal activity against Candida albicans ATCC 10231 assessed as growth inhibition at 15.62 ug/ml after 48 hrs by broth microdilution method; details: ATCC 10231, 48 h; how it was run: as §1
[17] = system: Candida albicans; assay: Antifungal activity against Candida albicans ATCC 10231 assessed as growth inhibition at 125 ug/ml after 48 hrs by broth microdilution method; details: ATCC 10231, 48 h; how it was run: as §1
[18] = system: Cryptococcus neoformans; assay: Antifungal activity against Cryptococcus neoformans ATCC 32264 assessed as growth inhibition at 3.9 ug/ml after 48 hrs by broth microdilution method; details: ATCC 32264, 48 h; how it was run: as §1
[19] = system: Cryptococcus neoformans; assay: Antifungal activity against Cryptococcus neoformans IM 961951 clinical isolate after 48 hrs by broth microdilution method; details: IM 961951, 48 h; how it was run: as §2
[20] = system: Candida albicans; assay: Antifungal activity against Candida albicans ATCC 10231 assessed as growth inhibition at 62.5 ug/ml after 48 hrs by broth microdilution method; details: ATCC 10231, 48 h; how it was run: as §1
[21] = system: Cryptococcus neoformans; assay: Antifungal activity against Cryptococcus neoformans IM 031631 clinical isolate after 48 hrs by broth microdilution method; details: IM 031631, 48 h; how it was run: as §2
[22] = system: Cryptococcus neoformans; assay: Antifungal activity against Cryptococcus neoformans IM 00319 clinical isolate after 48 hrs by broth microdilution method; details: IM 00319, 48 h; how it was run: as §3
[23] = system: Cryptococcus neoformans; assay: Antifungal activity against Cryptococcus neoformans IM 972751 clinical isolate after 48 hrs by broth microdilution method; details: IM 972751, 48 h; how it was run: as §2
[24] = system: Candida albicans; assay: Antifungal activity against Candida albicans ATCC 10231 assessed as growth inhibition at 31.25 ug/ml after 48 hrs by broth microdilution method; details: ATCC 10231, 48 h; how it was run: as §1
[25] = system: Cryptococcus neoformans; assay: Antifungal activity against Cryptococcus neoformans IM 042074 clinical isolate after 48 hrs by broth microdilution method; details: IM 042074, 48 h; how it was run: as §2

MIC50 [3]: 31.2 µg/mL (≈ 70.8 µM)
MIC80 [3]: 31.2 µg/mL (≈ 70.8 µM)
MIC ([3]; read-out: MIC100): 31.2 µg/mL (≈ 70.8 µM)
MIC50 [5]: 15.6 µg/mL (≈ 35.4 µM)
MIC80 [5]: 15.6 µg/mL (≈ 35.4 µM)
MIC ([5]; read-out: MIC100): 31.2 µg/mL (≈ 70.8 µM)
MIC50 [7]: 7.8 µg/mL (≈ 17.7 µM)
MIC80 [7]: 15.6 µg/mL (≈ 35.4 µM)
MIC ([7]; read-out: MIC100): 15.6 µg/mL (≈ 35.4 µM)
MIC50 [13]: 15.6 µg/mL (≈ 35.4 µM)
MIC80 [13]: 31.2 µg/mL (≈ 70.9 µM)
MIC ([13]; read-out: MIC100): 62.5 µg/mL (≈ 142 µM)
MIC50 [14]: 7.8 µg/mL (≈ 17.7 µM)
MIC80 [14]: 31.2 µg/mL (≈ 70.8 µM)
MIC ([14]; read-out: MIC100): 62.5 µg/mL (≈ 142 µM)
MIC50 [15]: 7.8 µg/mL (≈ 17.7 µM)
MIC80 [15]: 15.6 µg/mL (≈ 35.4 µM)
MIC ([15]; read-out: MIC100): 15.6 µg/mL (≈ 35.4 µM)
MIC50 [19]: 7.8 µg/mL (≈ 17.7 µM)
MIC80 [19]: 15.6 µg/mL (≈ 35.4 µM)
MIC ([19]; read-out: MIC100): 15.6 µg/mL (≈ 35.4 µM)
MIC50 [21]: 7.8 µg/mL (≈ 17.7 µM)
MIC80 [21]: 15.6 µg/mL (≈ 35.4 µM)
MIC ([21]; read-out: MIC100): 31.2 µg/mL (≈ 70.8 µM)
MIC50 [22]: 7.8 µg/mL (≈ 17.7 µM)
MIC80 [22]: 15.6 µg/mL (≈ 35.4 µM)
MIC ([22]; read-out: MIC100): 15.6 µg/mL (≈ 35.4 µM)
MIC50 [23]: 31.2 µg/mL (≈ 70.8 µM)
MIC80 [23]: 31.2 µg/mL (≈ 70.8 µM)
MIC ([23]; read-out: MIC100): 62.5 µg/mL (≈ 142 µM)
MIC50 [25]: 15.6 µg/mL (≈ 35.4 µM)
MIC80 [25]: 31.2 µg/mL (≈ 70.8 µM)
MIC ([25]; read-out: MIC100): 31.2 µg/mL (≈ 70.8 µM)
SMILES: Nc1nc(N)c2c(n1)NC(c1sc(Cl)nc1Cl)CC(c1ccc(Cl)cc1)=N2 (configuration not stated)
inhibition at 62.5 µg/mL [1]: 40.5%
inhibition at 7.81 µg/mL [2]: 3.56%
MFC [3]: 62.5 µg/mL (≈ 142 µM)
inhibition at 31.25 µg/mL [4]: 30.5%
MFC [5]: 31.2 µg/mL (≈ 70.8 µM)
inhibition at 250 µg/mL [6]: 100%
MFC [7]: 31.2 µg/mL (≈ 70.8 µM)
inhibition at 7.81 µg/mL [8]: 48.3%
inhibition at 3.9 µg/mL [9]: 22.2%
inhibition at 15.62 µg/mL [10]: 13.1%
inhibition at 250 µg/mL [11]: 78.7%
inhibition at 125 µg/mL [12]: 58.2%
MFC [13]: 62.5 µg/mL (≈ 142 µM)
MFC [14]: 62.5 µg/mL (≈ 142 µM)
MFC [15]: 31.2 µg/mL (≈ 70.8 µM)
inhibition at 15.62 µg/mL [16]: 100%
inhibition at 125 µg/mL [17]: 100%
inhibition at 3.9 µg/mL [18]: 0%
MFC [19]: 62.5 µg/mL (≈ 142 µM)
inhibition at 62.5 µg/mL [20]: 100%
MFC [21]: 62.5 µg/mL (≈ 142 µM)
MFC [22]: 31.2 µg/mL (≈ 70.8 µM)
MFC [23]: 62.5 µg/mL (≈ 142 µM)
inhibition at 31.25 µg/mL [24]: 100%
MFC [25]: 62.5 µg/mL (≈ 142 µM)

SMILES: Nc1nc(N)c2c(n1)NC(c1sc(Cl)nc1Cl)CC(c1ccc(F)cc1)=N2 (configuration not stated)
inhibition at 62.5 µg/mL [1]: 12.8%
inhibition at 7.81 µg/mL [2]: 5.01%
inhibition at 31.25 µg/mL [4]: 11%
inhibition at 250 µg/mL [6]: 59.9%
inhibition at 7.81 µg/mL [8]: 0%
inhibition at 3.9 µg/mL [9]: 0%
inhibition at 15.62 µg/mL [10]: 7.17%
inhibition at 250 µg/mL [11]: 25.5%
inhibition at 125 µg/mL [12]: 24.6%
inhibition at 15.62 µg/mL [16]: 17.9%
inhibition at 125 µg/mL [17]: 51.7%
inhibition at 3.9 µg/mL [18]: 3.83%
inhibition at 62.5 µg/mL [20]: 43.3%
inhibition at 31.25 µg/mL [24]: 21.3%
